In ChEMBL document CHEMBL3860041, “Synthesis, biological evaluation and molecular modeling study of some new methoxylated 2-benzylthio-quinazoline-4(3H)-ones as nonclassical antifolates” (Bioorg Med Chem Lett, 2016) one finds inhibition of growth, MIC and zone of inhibition data, which are given here for 6 molecules.

A short description of assay [1]: Growth inhibition of human MDA-MB-435 cells at 10 uM after 48 hrs by SRB assay relative to control. The class given is functional. The settings on record: MDA-MB-435, 48 h, read-out: GI. A digest of the protocol:
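NCI 60-cell-line panel, nine tumor subpanels; compounds tested at a single dose of 10 μM in the primary screen.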
A general note: The SRB assay estimates cell density from bound dye.

Assay [2] deals with Bacillus subtilis. The assay can be described thus: Antimicrobial activity against Bacillus subtilis IFO 3007 measured after 24 hrs by microdilution method. The class given is functional. The settings on record: IFO 3007, 24 h. Background: Broth dilution looks for growth in wells or tubes with falling amounts of substance.
Assay [3] deals with Staphylococcus aureus. The assay can be described thus: Antimicrobial activity against Staphylococcus aureus IFO 3060 measured after 24 hrs by microdilution method. To be noted: IFO 3060, 24 h. The class given is functional.
Assay [4] concerns Escherichia coli. In words: microbe, parasite or virus in culture. To be noted: IFO 3301, 24 h.
Another assay deals with Pseudomonas aeruginosa. In words: Antimicrobial activity against Pseudomonas aeruginosa IFO 3448 at 200 ug/disc measured after 24 hrs by agar disc-diffusion method. The class given is functional. The settings on record: IFO 3448, 24 h, read-out: DIZ. (In general: In agar diffusion tests the substance spreads into inoculated agar from a disc or well.)
The subject of assay [5] is Escherichia coli. In words: Antimicrobial activity against Escherichia coli IFO 3301 at 200 ug/disc measured after 24 hrs by agar disc-diffusion method. The settings on record: IFO 3301, 24 h, read-out: DIZ. The class given is functional.
In assay [6] the test system is Staphylococcus aureus. In words: Antimicrobial activity against Staphylococcus aureus IFO 3060 at 200 ug/disc measured after 24 hrs by agar disc-diffusion method. The settings on record: IFO 3060, 24 h, read-out: DIZ. Format: functional.
The next assay concerns Candida albicans. In words: Antimicrobial activity against Candida albicans IFO 0583 at 200 ug/disc measured after 48 hrs by agar disc-diffusion method. The class given is functional. The settings on record: IFO 0583, 48 h, read-out: DIZ.
Assay [7] relates to Bacillus subtilis. In words: Antimicrobial activity against Bacillus subtilis IFO 3007 at 200 ug/disc measured after 24 hrs by agar disc-diffusion method. Format: functional. The settings on record: IFO 3007, 24 h, read-out: DIZ.

In brackets after ≈: the same amount, converted by molar mass.

Consider `COc1cc2nc(SCc3cc(OC)c(OC)c(OC)c3)n(-c3ccccc3OC)c(=O)c2cc1OC`, for which the inhibition of growth at 10 µM in assay [1] came out at 100%.
On to `COc1cc(CSc2nc3ccc(Cl)cc3c(=O)n2-c2ccccc2)cc(OC)c1OC`, for which the MIC in the assay with Bacillus subtilis [2] amounted to 4 mg/L (≈ 8.53 µM); with Staphylococcus aureus [3], 8 mg/L (≈ 17.1 µM); against Escherichia coli [4], 8 mg/L (≈ 17.1 µM). Moreover, the inhibition of growth at 10 µM in assay [1] turned out to be 75.6%. Besides, the zone of inhibition at 200 µg/disc amounted to 8 mm in the assay with Pseudomonas aeruginosa; 16 mm with Escherichia coli [5]; 17 mm in the assay on Staphylococcus aureus [6]; 8 mm in the assay on Candida albicans; 20 mm in the assay on Bacillus subtilis [7].
Take `COc1cc2nc(SCc3cc(OC)c(OC)c(OC)c3)n(Cc3ccccc3)c(=O)c2cc1OC`: the MIC in the assay with Bacillus subtilis [2] is 4 mg/L (≈ 7.86 µM); in the assay with Staphylococcus aureus [3], 4 mg/L (≈ 7.86 µM); in the assay with Escherichia coli [4], 8 mg/L (≈ 15.7 µM). Further, the zone of inhibition at 200 µg/disc with Pseudomonas aeruginosa came out at 8 mm; in the assay with Escherichia coli [5] it was 16 mm; with Staphylococcus aureus [6] it was 20 mm; with Candida albicans it was 8 mm; in the assay on Bacillus subtilis [7] it was 22 mm.
With `COc1ccc(-n2c(SCc3cc(OC)c(OC)c(OC)c3)nc3ccc(Cl)cc3c2=O)cc1`, the inhibition of growth at 10 µM in assay [1] stood at 12.4%.
In the case of `COc1ccc(CSc2nc3cc(OC)c(OC)cc3c(=O)n2-c2ccc(OC)cc2OC)cc1`, in assay [1], the inhibition of growth at 10 µM came out at 38%.
With `COc1cc(CSc2nc3ccc(Cl)cc3c(=O)n2Cc2ccccc2)cc(OC)c1OC`, the inhibition of growth at 10 µM in assay [1] is 98.2%.
